Rows were chosen to be rich in hits. Some 29% of all compounds tested hit in one or more screens of this group.
E coli WT exp: growth inhibitors of wild-type E. coli, primary screen, strain BW25113, expanded library, OD600; OD600 absorbance; growth inhibition, % at 100 µM; 98,000 tested, 0.15% active; AID 710, 2007;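 active means growth inhibition above about 50% at one test dose, limit read from the data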;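 further: growth measured after 20 h incubation at 37 °C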
CYP2C19 act: human CYP2C19 activators, primary screen, biochemical, luminescence | Cytochrome P450 2C19 (Homo sapiens), P33261 | recombinant CYP2C19, luciferin-H EGE luminescence; active compounds read high; 0 = fully inhibited enzyme, 1 = untreated enzyme | activation factor at 5 µM | 96,000 tested, under 10 active | AID 1025, 2008;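 active means activation factor of at least 2 at 5 µM in the primary screen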
Ecoli tolC: growth inhibitors of E. coli tolC mutant, primary screen, strain BW25113 ΔtolC::kan, 384-well. OD615. growth inhibition, % at 10 µM (by protocol). 65,000 tested, 2.2% active;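 active means growth inhibition at or above a cutoff equal to the mean over every tested compound plus 3 SD, cut at about 60% in these data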;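 further: growth measured after 20 h incubation at 37 °C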
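test system = E. coli BW25113 ΔtolC::kan bacteria | medium = LB with kanamycin 50 µg/mL | signal = OD at 615 nm | schedule = 37 °C, 20 h exposure | evaluation = % inhibition of E. coli growth | compound dosing = one dose of 10 µM final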
CYP2C9 inh: blockers of cytochrome P450 2C9 activity – biochemical, luminescence, ADME assay, primary screen. CYP2C9 Supersomes, luciferin-H conversion. inhibition, % at 5 µM. AID 777, 2007. 96,000 tested, 20% active;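 active means blocking of liver enzyme CYP2C9 beyond about 50% at 5 µM, limit read from the data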
Target sequence (P11712 whole entry, looked up): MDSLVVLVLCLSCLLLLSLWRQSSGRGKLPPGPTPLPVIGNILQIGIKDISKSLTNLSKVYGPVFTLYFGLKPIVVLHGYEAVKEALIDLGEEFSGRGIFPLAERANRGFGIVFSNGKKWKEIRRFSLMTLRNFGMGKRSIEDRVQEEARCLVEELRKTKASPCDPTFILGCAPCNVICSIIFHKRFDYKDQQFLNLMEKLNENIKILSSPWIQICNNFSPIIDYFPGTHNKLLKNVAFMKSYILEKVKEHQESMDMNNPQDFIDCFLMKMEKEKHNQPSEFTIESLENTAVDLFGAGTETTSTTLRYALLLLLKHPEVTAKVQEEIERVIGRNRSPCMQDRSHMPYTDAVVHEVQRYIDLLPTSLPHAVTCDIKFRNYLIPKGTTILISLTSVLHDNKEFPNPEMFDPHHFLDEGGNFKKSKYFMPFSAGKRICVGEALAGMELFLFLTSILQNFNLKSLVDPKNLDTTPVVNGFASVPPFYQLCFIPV
CYP2C9 activ: human CYP2C9 activators, primary screen, biochemical, luminescence; recombinant CYP2C9, luciferin-H conversion; active compounds read high; factor 1 = untreated enzyme, 0 = blocked; activation factor at 5 µM; 96,000 tested, 1.4% active;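 active means activation factor of 2 or more for CYP2C9 at a 5 µM dose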
CYP2C19 inhib: blockers of cytochrome P450 2C19 activity – biochemical, luminescence, ADME assay, primary screen | P33261 | CYP2C19 Supersomes, luciferin-H EGE luminescence, 30 min | inhibition, % at 5 µM | 96,000 tested, 21% active;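 active means CYP2C19 inhibition above a set limit at 5 µM in the primary screen, cut at about 50% in these data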
Numbers stand for hits.

How did CCc1ccc(NC2=NC(C(=O)NC3CCCCC3)CC(=O)N2)cc1 (stereo not given) do in these assays?
E coli WT exp: inactive; CYP2C19 act: inactive; Ecoli tolC: inactive; CYP2C9 inh: inactive; CYP2C9 activ: inactive; CYP2C19 inhib: inactive

How did O=C(CN1C(=O)c2ccccc2S1(=O)=O)NCCSCc1ccco1 do in these assays?
E coli WT exp: inactive; CYP2C19 act: inactive; Ecoli tolC: inactive; CYP2C9 inh: inactive; CYP2C9 activ: inactive; CYP2C19 inhib: inactive

Results for COc1cc(C)ccc1OCCOCCOc1ccccc1Br ?
E coli WT exp: inactive; CYP2C19 act: inactive; CYP2C9 inh: inactive; CYP2C9 activ: inactive; CYP2C19 inhib: inactive

Results for CC1CC1C(=O)OCC(=O)NCc1ccc(Cl)cc1Cl (stereo not given) ?
E coli WT exp: inactive; CYP2C19 act: inactive; CYP2C9 inh: inactive; CYP2C9 activ: inactive; CYP2C19 inhib: 100

Results for CCOC(=O)c1cnc(SC2CC(=O)N(c3cccc(OC)c3)C2=O)nc1N (stereo not given) ?
E coli WT exp: inactive; CYP2C19 act: inactive; Ecoli tolC: inactive; CYP2C9 inh: 72.8; CYP2C9 activ: inactive; CYP2C19 inhib: inactive

Results for Clc1ccc(Cn2ncc3c(NCCN4CCOCC4)ncnc32)cc1 ?
E coli WT exp: inactive; CYP2C19 act: inactive; Ecoli tolC: inactive; CYP2C9 inh: inactive; CYP2C9 activ: inactive; CYP2C19 inhib: inactive

Results for CC1=C(C(=O)OCC(C)C)C(c2ccsc2)NC(=O)N1 (stereo not given) ?
E coli WT exp: inactive; CYP2C19 act: inactive; CYP2C9 inh: 52; CYP2C9 activ: inactive; CYP2C19 inhib: 65

Results for COC(=O)c1sc(S(=O)(=O)N2CCC(C(=O)O)CC2)c(C(=O)OC)c1C ?
E coli WT exp: inactive; CYP2C19 act: inactive; CYP2C9 inh: inactive; CYP2C9 activ: inactive; CYP2C19 inhib: inactive

What do the screens show for `CC1(C)Cc2c(C#N)c(SCC(=O)c3ccccc3)nc(N3CCCC3)c2CO1`?
Ecoli tolC: inactive

Results for CCN(CC)S(=O)(=O)c1ccc(Cl)c(C(=O)OC)c1 ?
E coli WT exp: inactive; CYP2C19 act: inactive; Ecoli tolC: inactive; CYP2C9 inh: inactive; CYP2C9 activ: 2.1; CYP2C19 inhib: inactive

How did O=C(c1cc(S(=O)(=O)N2CCCCC2)ccc1F)N1CCCCC1 do in these assays?
E coli WT exp: inactive; CYP2C19 act: inactive; Ecoli tolC: inactive; CYP2C9 inh: inactive; CYP2C9 activ: inactive; CYP2C19 inhib: inactive

Results for C/C=C/COC(=O)c1[nH]c2c(c1C)C(=O)CC(c1ccc(N(C)C)cc1)C2 (stereo not given) ?
E coli WT exp: inactive; CYP2C19 act: inactive; Ecoli tolC: inactive; CYP2C9 inh: 65; CYP2C9 activ: inactive; CYP2C19 inhib: inactive

Results for CCCc1cc(NCCN2CCOCC2)n2c(nc3ccccc32)c1C#N ?
Ecoli tolC: inactive

How did CCC(CC)c1nnc(NC(=O)CN2C(=O)C3C4C=CC(C4)C3C2=O)s1 (stereo not given) do in these assays?
E coli WT exp: inactive; CYP2C19 act: inactive; CYP2C9 inh: inactive; CYP2C9 activ: inactive; CYP2C19 inhib: inactive

What do the screens show for `CC(C)CCNC(=O)C1CCC(=O)N1C(C)C` (stereo not given)?
E coli WT exp: inactive; CYP2C19 act: inactive; CYP2C9 inh: inactive; CYP2C9 activ: inactive; CYP2C19 inhib: inactive

Results for Cc1ccc(S(=O)(=O)Cc2c(C)noc2C)cc1 ?
E coli WT exp: inactive; CYP2C19 act: inactive; CYP2C9 inh: inactive; CYP2C9 activ: inactive; CYP2C19 inhib: 100.0

Results for O=C(COc1ccccc1)Nc1ccc(Cl)c(-c2nc3ncccc3o2)c1 ?
Ecoli tolC: inactive

Results for COc1cccc(C2CC(c3ccc(Cl)cc3Cl)Nc3nc(N)nn32)c1 (stereo not given) ?
E coli WT exp: inactive; CYP2C19 act: inactive; Ecoli tolC: inactive; CYP2C9 inh: 54; CYP2C9 activ: inactive; CYP2C19 inhib: 67

What do the screens show for `O=C(Nc1cccnc1)c1ccc(COc2ccccc2Cl)o1`?
E coli WT exp: inactive; CYP2C19 act: inactive; CYP2C9 inh: inactive; CYP2C9 activ: inactive; CYP2C19 inhib: inactive

Results for CC(C)(C)c1ccccc1OCCCCCNCCO ?
E coli WT exp: inactive; CYP2C19 act: inactive; Ecoli tolC: inactive; CYP2C9 inh: inactive; CYP2C9 activ: inactive; CYP2C19 inhib: inactive

How did O=C(COc1ccc(S(=O)(=O)N2CCOCC2)cc1)Nc1ccc2c(c1)OCCO2 do in these assays?
E coli WT exp: inactive; CYP2C19 act: inactive; Ecoli tolC: inactive; CYP2C9 inh: inactive; CYP2C9 activ: inactive; CYP2C19 inhib: inactive

How did CCn1c(COc2ccccc2C)nnc1SCC(=O)CC(=O)Nc1ccccc1OC do in these assays?
E coli WT exp: inactive; CYP2C19 act: inactive; Ecoli tolC: inactive; CYP2C9 inh: inactive; CYP2C9 activ: 2.5; CYP2C19 inhib: inactive

How did COc1ccc(OC)c(NC(=O)C2CC(C)=C(C)CC2C(=O)O)c1 (stereo not given) do in these assays?
E coli WT exp: inactive; CYP2C19 act: inactive; Ecoli tolC: inactive; CYP2C9 inh: 61; CYP2C9 activ: inactive; CYP2C19 inhib: inactive

Results for CN(Cc1ccccc1)c1ncnc2c1cnn2-c1ccccc1 ?
E coli WT exp: inactive; CYP2C19 act: inactive; Ecoli tolC: 92; CYP2C9 inh: inactive; CYP2C9 activ: inactive; CYP2C19 inhib: inactive

How did Cc1nc2nc(-c3ccco3)[nH]n2c(=O)c1Cc1ccccc1 do in these assays?
E coli WT exp: inactive; CYP2C19 act: inactive; Ecoli tolC: 72.3; CYP2C9 inh: inactive; CYP2C9 activ: inactive; CYP2C19 inhib: inactive

What do the screens show for `Cc1nc2cc(NC(=O)NCCC3=CCCCC3)ccc2o1`?
E coli WT exp: inactive; CYP2C19 act: inactive; Ecoli tolC: inactive; CYP2C9 inh: inactive; CYP2C9 activ: inactive; CYP2C19 inhib: inactive

How did CCOC(=O)C1=C(C)NC(C)=C(C(=O)OCC)C1C(=O)OC1CCOC1=O (stereo not given) do in these assays?
E coli WT exp: inactive; CYP2C19 act: inactive; Ecoli tolC: inactive; CYP2C9 inh: inactive; CYP2C9 activ: inactive; CYP2C19 inhib: inactive

What do the screens show for `CCOC(=O)C1=C(Cn2ccc(C(F)(F)F)n2)NC(=O)NC1c1ccc2c(c1)OCO2` (stereo not given)?
E coli WT exp: inactive; CYP2C19 act: inactive; Ecoli tolC: inactive; CYP2C9 inh: 65; CYP2C9 activ: inactive; CYP2C19 inhib: 72

Screening results from PubChem.
